# Screening data from PubChem BioAssay.
# Shown are actives, neighbours in structure and some others; about 3.2% of the full set was active somewhere.
# PLK1 kinase inh: PLK1 (human) kinase inhibition | P53350 | recombinant PLK1 kinase, TR-FRET peptide phosphorylation | inhibition, % at 10 µM | 0.53% of 97,000 active;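 active = inhibition of 50% or more in the single-concentration screen; inactive = inhibition below 50%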;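 note: 0% = DMSO max control and 100% = H-89 dihydrochloride min control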
# DAT uptake mod: modulates human dopamine transporter uptake under cocaine; Q01959; LLC-PK1 hDAT cells, [14C]-dopamine uptake with cocaine IC80; actives deviate in either direction; B-score at 10 µM; 1.3% of 110,000 active; AID 449768;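 active = Z score or B-score, a plate-position-corrected score, falls beyond the plate's 99.7% confidence bounds, in either direction; inactive = both scores lie inside the 99.7% bounds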;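 note: scored against the spread of the other compound wells on the same plate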
# EphB4 ephrin blk: blocks human EphB4 binding to ephrin-B2. P54760. EphB4 LBD / TNYL-RAW-Alexa532 peptide, fluorescence polarization. inhibition, % at 7 µM. 0.15% of 97,000 active;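 active = inhibition above the screen-wide mean inhibition plus 3 SD, cut at about 15% in these data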;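 note: 0% = DMSO wells and 100% = excess unlabeled TNYL-RAW peptide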
# Rev-RRE block: HIV Rev-RRE protein-RNA interaction inhibition; Rev peptide-RRE RNA binding, FRET; P05866; 0.79% of 97,000 active; inhibition, % at 8 µM;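 active = inhibition above the screen-wide mean plus 3 SD, cut at about 35% in these data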;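 note: 0% = median DMSO wells and 100% = median Neomycin B control wells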
#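 Test system – labelled RRE RNA duplex and labelled Rev peptide · Reagent – labelled Rev peptide · Doses – one concentration, 8 µM nominal · Incubation – 5 + 15 min at 25 °C · Signal – FRET fluorescence readout · Read-out basis – % inhibition of FRET ratio versus controls · Control set – DMSO wells as 0% and neomycin B wells as 100% inhibition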
# FAK inh: blocks human focal adhesion kinase activity | Q05397 | biochemical FAK kinase activity assay | inhibition, %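 (tested at 7 µM)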 | 0.84% of 97,000 active | AID 727; in the data active = inhibition above about 19%;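 note: 0% = DMSO and 100% = reference compound high control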
# Target sequence (Q05397 whole entry, looked up): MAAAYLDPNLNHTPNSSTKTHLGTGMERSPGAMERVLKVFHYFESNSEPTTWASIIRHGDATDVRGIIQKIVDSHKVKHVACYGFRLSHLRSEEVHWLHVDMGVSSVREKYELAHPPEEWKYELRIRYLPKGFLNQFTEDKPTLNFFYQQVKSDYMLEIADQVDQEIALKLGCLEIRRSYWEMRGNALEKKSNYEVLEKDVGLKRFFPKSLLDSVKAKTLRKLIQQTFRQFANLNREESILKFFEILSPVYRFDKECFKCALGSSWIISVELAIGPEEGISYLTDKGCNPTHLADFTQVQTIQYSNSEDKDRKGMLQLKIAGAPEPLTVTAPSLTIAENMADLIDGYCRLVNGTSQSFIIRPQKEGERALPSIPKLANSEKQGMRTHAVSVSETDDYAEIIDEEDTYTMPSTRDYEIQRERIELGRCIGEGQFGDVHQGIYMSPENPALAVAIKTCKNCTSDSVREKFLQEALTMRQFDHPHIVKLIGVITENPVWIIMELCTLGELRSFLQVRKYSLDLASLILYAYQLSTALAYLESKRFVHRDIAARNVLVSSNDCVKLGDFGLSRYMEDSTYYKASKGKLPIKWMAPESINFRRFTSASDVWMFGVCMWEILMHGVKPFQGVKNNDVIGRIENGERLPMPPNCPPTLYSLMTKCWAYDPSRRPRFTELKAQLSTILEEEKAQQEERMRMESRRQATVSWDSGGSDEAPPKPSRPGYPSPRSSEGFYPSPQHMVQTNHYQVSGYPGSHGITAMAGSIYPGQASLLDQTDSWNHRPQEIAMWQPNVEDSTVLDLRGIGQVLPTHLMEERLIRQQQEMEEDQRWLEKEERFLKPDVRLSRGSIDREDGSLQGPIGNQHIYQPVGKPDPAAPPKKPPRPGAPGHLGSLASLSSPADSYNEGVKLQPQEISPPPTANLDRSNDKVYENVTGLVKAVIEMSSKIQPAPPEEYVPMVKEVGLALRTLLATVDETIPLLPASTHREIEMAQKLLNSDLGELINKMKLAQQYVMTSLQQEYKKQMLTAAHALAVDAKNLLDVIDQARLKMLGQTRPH
# PLK1 PBD inh: inhibitors of human Plk1 polo box domain binding; P53350; Plk1 PBD phosphopeptide binding, fluorescence polarization; inhibition, %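 (tested at about 20 µM)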; 0.13% of 97,000 active; AID 693; in the data active = inhibition above about 34%, passing the limit was not always enough
# The depositor's hits bear a star; . = no result given; [ ] = remark or other dose.
SMILES,PLK1 kinase inh,DAT uptake mod,EphB4 ephrin blk,Rev-RRE block,FAK inh,PLK1 PBD inh
Cc1cc(C)c2cc3c(N)c(C(=O)N4CCc5ccccc5C4)sc3nc2c1,-9.2,0.159,3.2,71.7*,1.9,-7.1
COc1ccccc1C(=O)Nc1ncc2c(n1)CC(c1ccco1)CC2=O (stereo unspecified),-8.9,-3.81*,2.9,5.4,-0.6,-11.0
O=c1oc2cc(Oc3ccc(C(F)(F)F)cc3[N+](=O)[O-])ccc2c2c1CCCC2,-4.7,0.498,10.9,9.9,8.1,18.3
Cc1ccc(N(C(=O)Cn2nnc3ccccc32)C(C(=O)NCc2ccco2)c2ccc(C)o2)cc1 (stereo unspecified),.,-0.198,.,.,.,.
CCO[C@H]1OC(C(=O)N2CCN(Cc3ccc4c(c3)OCO4)CC2)=C[C@@H](c2ccc(Br)cc2)[C@@H]1CCCO,.,-0.0126,.,.,.,.
CC(C)(C)c1ccc(C2=CC(c3ccccc3F)n3ncnc3N2)cc1 (stereo unspecified),.,0.158,.,.,.,.
COc1ccc(N2CCN(C(=S)Nc3cc(C)ccc3C)CC2)cc1,-14.1,-4.67*,-3.4,1.0,-1.1,1.3
O=C(NCc1ccco1)C1(c2ccc(Br)cc2)CCCC1,17.0,0.0375,0.3,10.2,-0.5,-6.2
NNC(=O)CNC(c1ccccc1)c1cc(Br)ccc1NC(=O)c1ccccc1Br (stereo unspecified),-13.4,0.443,-4.9,6.7,-1.4,-6.9
N#C/C(=C/c1ccc(N2CCCCCC2)o1)c1cccc(F)c1,-52.7,0.212,-1.0,104.7*[fluorescence artefact?],2.8,-251.2
COC(=O)C1=C(COc2ccccc2)NC(=O)NC1c1ccc(Br)cc1 (stereo unspecified),.,-0.0735,.,.,.,.
COc1cc2c(C(=O)NCc3ccc(C)o3)cn(CC(C)C)c(=O)c2cc1OC,-6.1,0.245,-1.8,-0.7,-2.5,-6.5
COc1ccc(C(=O)OCC(=O)Nc2ccc(F)c(F)c2F)cc1OC,2.0,-1.12,1.6,2.0,0.5,-29.5
CN(C)c1ccc(/C=C/c2nc3ccccc3s2)cc1,-14.7,-0.223,-2.4,105.8*[fluorescence artefact?],-2.6,-29.5
Cc1cccc(C)c1OCc1nnc2c3cnn(C)c3ncn12,-11.2,0.866,7.2,4.2,7.4,-4.5
O=S(=O)(NC1CC1)c1ccc(S(=O)(=O)N2CCN3CCCC3C2)cc1 (stereo unspecified),52.8*,-0.605,3.1,4.7,3.9,-0.3
O=C(O)C(c1ccccc1)C1(O)CCCC1 (stereo unspecified),10.8,1.75*,-1.4,4.6,-4.8,-29.0
COc1cc(-c2nn3c(-c4ccccc4)nnc3s2)cc(OC)c1OC,-15.8,2.72*,5.2,1.1,-3.4,-15.8
COc1cccc(OC)c1C(=O)OCC(=O)Nc1ccc(OC(F)(F)F)cc1,-13.0,1.06,4.3,9.1,-1.3,-27.5
O=S(=O)(Nc1nc2ccccc2nc1N1CCN(c2ccccn2)CC1)c1ccc(Cl)cc1,-10.9,-0.484,3.5,36.5*,-8.9,4.8
CN1C(=O)c2cccc(NCCCN3C(=O)c4ccccc4C3=O)c2C1=O,1.8,-0.286,1.8,57.8*,1.1,-17.9
O=C(c1cncc(Br)c1)N1CCc2ccccc2C1,-1.3,0.733,3.0,1.6,-0.7,-7.3
C=CCn1c(COc2ccc(CC)cc2)nnc1SC/C(O)=C(\C#N)c1nc2ccccc2[nH]1,-9.4,-1.52,5.8,29.1,2.6,0.6
CCOC(=O)c1c(C)c(C(=O)NCc2cccs2)c(C)n1CC,3.9,2.85*,1.4,8.2,4.5,-10.5
Cc1cccc(OCc2nnc(SCC(=O)N3c4ccccc4CC3C)n2C)c1C (stereo unspecified),-8.0,2.25,-8.2,10.2,-1.1,-23.4
SMILES,PLK1 kinase inh,DAT uptake mod,EphB4 ephrin blk,Rev-RRE block,FAK inh,PLK1 PBD inh
Cc1cc(OC(C)C)nc(NCc2ccccc2)n1,-1.4,0.294,3.2,9.5,3.9,-16.6
CC1(C)OC(=O)C(=CNc2cccc(C(=O)O)c2)C(=O)O1,-5.7,-6.97*,2.9,0.5,-2.0,22.6
COC1=C(N)C(=O)c2nc(-c3nc(C(=O)O)c(C)c(-c4ccc(OC)c(OC)c4O)c3N)ccc2C1=O,.,-4.15*,.,.,.,.
C/C(=N\OCC(=O)N/N=C/c1ccccc1O)c1cccs1,1.2,-0.206,6.7,9.6,-1.2,-15.7
CN(CC(=O)Nc1ccc(S(N)(=O)=O)cc1)c1ccccc1,-9.1,0.184,10.8,9.7,-1.6,-8.8
CC(=O)C1=C(C)NC(SCC(N)=O)=C(C#N)C1c1sccc1C (stereo unspecified),-6.2,6.9*,-5.6,1.6,1.5,-11.8
CCN1CCN(c2cc(C)c3cc(NC(=O)c4ccc(OC)c(OC)c4)ccc3n2)CC1,-4.1,2.56*,-3.2,12.4,12.1,3.8
CCCc1cc2c(cc1NC(=O)c1ccccc1C)OCO2,-6.0,-1.25,0.8,2.7,6.4,3.9
COC(=O)c1ccc(NC(=O)CCn2c(=O)oc3ccccc32)cc1,-1.8,1.12,2.2,0.5,-5.5,-5.3
C=CCn1c(C#N)c(N)sc1=N,8.2,-0.0361,15.3*,8.8,2.6,-11.3
O=C(Cn1c(C(=O)N2CCN(C3CCCC3)CC2)cc2sccc21)c1ccccc1,-4.2,2.49*,0.0,4.8,-0.9,3.2
COc1ccc(/C=N/NC(=O)CCc2c(C)n[nH]c2C)cc1OC,-6.4,-1.16,-3.9,1.9,-0.3,-16.2
CCOc1ccc(NC(=O)N2CCC(n3c(=O)[nH]c4ccccc43)CC2)cc1,1.2,2.84*,.,.,.,-20.1
CC1=CC2=C(OC1N(C)C)c1cccc3cccc(c13)C2=O (stereo unspecified),-0.4,-0.259,3.4,48.2*,1.8,3.0
CCc1ccc(N(C(=O)CNC(=O)c2cccs2)C(C(=O)NC(C)(C)C)c2cc(OC)c(OC)c(OC)c2)cc1 (stereo unspecified),-10.6,0.513,3.8,5.4,0.6,13.8
O=C(NCCCN1CCc2ccccc2C1)Nc1ccc(Cl)cc1,-1.8,-2.52*,5.6,6.1,-0.6,-2.2
N#C/C(=C\c1ccc(Sc2nc3ccccc3[nH]2)o1)c1ccccc1,-5.2,-0.905,-1.2,16.3,-2.4,-9.1
O=C1CC(c2ccc(Cl)cc2)CC(O)=C1C=NCc1ccc(Cl)c(Cl)c1 (stereo unspecified),-12.9,0.599,-2.2,15.5,0.4,7.0
Cn1c(=O)cc(SCC(=O)NCC2CCCO2)c2ccccc21 (stereo unspecified),1.7,-0.116,0.0,7.0,-5.6,-10.8
Cc1cc(Br)ccc1NC(=O)CN1C(=O)C2C3CC(c4ccccc4)C(C3)C2C1=O (stereo unspecified),-3.7,.,0.0,4.3,-2.7,-18.3
COc1cccc(C(=O)Nc2ccc3nc(N4CCN(c5ncccn5)CC4)cc(C)c3c2)c1OC,-4.8,-6.88*,-3.7,-3.0,14.6,11.2
Cc1[nH]c2ccccc2c1/C=C/c1cc[n+](C)cc1,-68.7,.,2.5,138.2*[fluorescence artefact?],2.1,-86.7
CCN1CCN(C(=O)CCCCCn2c(=O)[nH]c3cc(C(=O)OC)ccc3c2=O)CC1,-10.2,0.177,3.3,2.3,-3.6,-12.3
COCC(C)Nc1ncnc2c1cnn2-c1ccc(Cl)cc1 (stereo unspecified),2.2,2.74*,-7.4,3.2,-0.7,2.8
O=C(O)c1ccccc1COc1ccccc1Cl,-10.8,1.08,7.9,7.8,1.9,-9.4
Cc1cccc(NC(=O)C23CCC(C)(C2Br)C3(C)C)c1 (stereo unspecified),-6.6,-8.54*,0.6,9.3,-1.8,-11.6
